Assay results collected from several papers.
Observed: cell growth or viability

Compound	cell line	technique	time	IC50
O=C(O)c1cc(/N=N/c2ccc(S(=O)(=O)Nc3ccccn3)cc2)ccc1O	VCaP	CCK-8	72 h	> 30 µM
COc1nc(SC)nc(OC)c1C(=O)/C=C/[c-]1cccc1.[Fe+2].c1cc[cH-]c1	4T1	MTT	72 h	214 µM
CCN(CC)CCOC(=O)C1(c2ccc([N+](=O)[O-])cc2)CCCC1	CAL-27	–	72 h	> 20 µM
O=C(c1cc(Cl)c(Cl)[nH]1)c1c(O)ccc(Cc2cc(C(c3csc(-c4ccccc4O)n3)c3ccc(O)c(C(=O)c4cc(Cl)c(Cl)[nH]4)c3O)c(O)c(C(=O)c3cc(Cl)c(Cl)[nH]3)c2O)c1O (stereo not shown)	MDCK	MTT	72 h	28 µg/mL
Cc1cn([C@H]2C[C@H](N=[N+]=[N-])[C@@H](CO)O2)c(=O)[nH]c1=O	VCaP	CCK-8	72 h	> 30 µM
CCCCc1cccc(-c2cnc3c(n2)CCCC3)c1	MCF-10A	–	48 h	> 50 µM
COc1cc(Nc2nccc(-c3cnn4nc(OC)ccc34)n2)cc(C(F)(F)F)c1	SCLC-21H	ATP luminescence	–	0.36 µM
O=C(C=C[c-]1cccc1)c1ccc[nH]1.[Fe+2].c1cc[cH-]c1	4T1	MTT	72 h	76.5 µM
COc1ccc(-c2cnc3c(n2)CCCC3)cc1Cl	MCF-10A	–	48 h	35.7 µM
CC(=O)CC(c1ccccc1)c1c(O)c2ccccc2oc1=O (stereo not shown)	CAL-27	–	72 h	> 20 µM
c1ccc(-c2cnc3c(n2)CCCC3)cc1	MCF-10A	–	48 h	> 50 µM
C=C1CC[C@@H]2[C@](C)(CO)[C@H](O)CC[C@@]2(C)[C@@H]1C/C=C1/C(=O)OC[C@H]1O	VCaP	CCK-8	72 h	20.4 µM
CC(=O)O[C@@]12CO[C@@H]1C[C@H](O)[C@@]1(C)C(=O)[C@H](O)C3=C(C)[C@@H](OC(=O)[C@H](O)[C@@H](NC(=O)OC(C)(C)C)c4ccccc4)C[C@@](O)([C@@H](OC(=O)c4ccccc4)[C@H]21)C3(C)C	4T1	CCK-8	72 h	0.118 µM
COc1cccc2c1C(=O)c1c(O)c3c(c(O)c1C2=O)C[C@@](O)(C(=O)CO)C[C@@H]3O[C@H]1C[C@H](N)[C@H](O)[C@H](C)O1	MCF-10A	–	48 h	77 µM
O=C1CCCCC1C1C2C=CC=CC1C(C1CC1)=C2 (stereo not shown)	K562	flow cytometry	–	0.017 µM
Nc1nc(Nc2ccccc2)nc2c1ncn2[C@@H]1O[C@H](CO)[C@@H](O)[C@H]1O	CAL-27	–	72 h	> 20 µM

Compound	cell line	technique	time	IC50
CN(C)c1ccc2cc(C(=O)N[C@@H](CCCNC(=N)CCl)C(=O)NCc3ccccc3)ccc2c1	4T1	–	48 h	11.9 µM
CCCCOc1cccc(-c2cnc3c(n2)CCCC3)c1	MCF-10A	–	48 h	> 50 µM
CCCCc1ccc2[nH]c(NC(=O)OC)nc2c1	GTL 16	CCK-8	72 h	0.284 µM
CC(C)C[C@H](NC(=O)[C@H](Cc1ccccc1)NC(=O)c1cnccn1)B(O)O	P31-FUJ	ATP luminescence	–	0.0051 µM
CC(C)c1cc(-c2n[nH]c(=O)n2-c2ccc3c(ccn3C)c2)c(O)cc1O	MDA-MB-415	imaging	24 h	0.024 µM
COc1ccc(-c2cnc3c(n2)CCCC3)nc1	MCF-10A	–	48 h	> 50 µM
CCN(CC)CCNC(=O)COc1ccc(OC)cc1	CAL-27	–	72 h	> 20 µM
CC(C)c1cccc(C(C)C)c1-n1c(Cl)c(Cl)n(-c2c(C(C)C)cccc2C(C)C)c1=[Se]	HCT-15	MTT	72 h	14.2 µM
COc1ccc(CCN(C)CCc2ccc(OC)c(OC)c2)cc1OC	CAL-27	–	72 h	> 20 µM
Cc1ccc(C(=O)Nc2ccc(Oc3cc4cnn(C)c4cc3-c3cn[nH]c3)c(F)c2)c(=O)n1-c1ccc(F)cc1	NCI-H1993	ATP luminescence	–	0.076 µM
COc1cc(-c2ncn(/C=C\C(=O)OC(C)C)n2)cc(C(F)(F)F)c1	F-36P	–	72 h	0.063 µM
Clc1ccc(N2CCN(Cc3c[nH]c4ncccc34)CC2)cc1	CAL-27	–	72 h	> 20 µM
CC(C)Oc1cccc(-c2cnc3c(n2)CCCC3)c1	MCF-10A	–	48 h	25 to 50 µM
Clc1ccc2c(c1)N=C(N1CCNCC1)c1ccccc1N2	CAL-27	–	72 h	> 20 µM
O=C(NC(=S)NCCCNC(=S)NC(=O)c1ccc2ccccc2c1)c1ccc2ccccc2c1	MCF-10A	–	48 h	90.2 µM
